Experimental data as given in ChEMBL document CHEMBL1938251, “Synthesis and evaluation of potent and selective human V1a receptor antagonists as potential ligands for PET or SPECT imaging” (Bioorg Med Chem, 2012).

What was measured:
Vasopressin V1b receptor = target: T1, Vasopressin V1b receptor (Homo sapiens, UniProt P47901); experiment: Binding affinity to human V1b receptor
T1 sequence (P47901 whole entry): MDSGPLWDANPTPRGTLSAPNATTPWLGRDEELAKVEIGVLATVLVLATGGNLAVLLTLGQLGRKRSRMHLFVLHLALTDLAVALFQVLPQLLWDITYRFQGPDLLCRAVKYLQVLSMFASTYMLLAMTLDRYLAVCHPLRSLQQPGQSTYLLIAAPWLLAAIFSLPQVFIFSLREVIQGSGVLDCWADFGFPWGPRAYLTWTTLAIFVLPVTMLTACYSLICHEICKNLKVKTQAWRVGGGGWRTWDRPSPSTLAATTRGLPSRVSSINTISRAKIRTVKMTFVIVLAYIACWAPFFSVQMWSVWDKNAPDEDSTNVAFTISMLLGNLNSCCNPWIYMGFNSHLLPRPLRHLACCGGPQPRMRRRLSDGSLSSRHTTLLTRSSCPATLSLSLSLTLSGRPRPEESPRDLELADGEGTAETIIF

[1] = Permeability of the compound at 5 mg/ml after 18 hrs by PAMPA-BBB assay; assay type: ADME; conditions: in the assay text read “25 ug/ml” for “5 mg/ml”
Summary of the method: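 PAMPA-BBB: DMSO stocks (5 mg/mL) diluted 200-fold into universal buffer pH 7.4, giving 25 μg/mL in the donor wells. The filter membrane was coated with porcine brain lipid in dodecane (20 mg/mL), with buffer pH 7.4 as acceptor. Plates stood undisturbed at room temperature for 18 h. Verapamil and theophylline served as high- and low-permeability standards. Pe was calculated by the Faller equation.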

Vasopressin V2 receptor = Vasopressin V2 receptor (Homo sapiens, UniProt P30518); experiment: Binding affinity to human vasopressin V2 receptor
Chain of Vasopressin V2 receptor (P30518 whole entry): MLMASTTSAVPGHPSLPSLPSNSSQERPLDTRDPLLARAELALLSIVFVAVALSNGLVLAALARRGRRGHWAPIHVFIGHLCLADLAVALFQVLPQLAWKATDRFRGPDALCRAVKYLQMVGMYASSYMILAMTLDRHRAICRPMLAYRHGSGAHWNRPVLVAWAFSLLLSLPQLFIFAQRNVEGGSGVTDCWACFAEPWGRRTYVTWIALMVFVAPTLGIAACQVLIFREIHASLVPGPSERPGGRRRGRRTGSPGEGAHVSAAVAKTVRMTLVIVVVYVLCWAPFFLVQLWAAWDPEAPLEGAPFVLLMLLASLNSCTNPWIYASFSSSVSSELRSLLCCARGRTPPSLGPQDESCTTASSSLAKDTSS

Vasopressin V1a receptor = Vasopressin V1a receptor (Homo sapiens, UniProt P37288); experiment: Displacement of [3H]arginine-vasopressin from human Vasopressin V1a receptor after 30 mins by liquid scintillation counter
Chain of Vasopressin V1a receptor (P37288 whole entry): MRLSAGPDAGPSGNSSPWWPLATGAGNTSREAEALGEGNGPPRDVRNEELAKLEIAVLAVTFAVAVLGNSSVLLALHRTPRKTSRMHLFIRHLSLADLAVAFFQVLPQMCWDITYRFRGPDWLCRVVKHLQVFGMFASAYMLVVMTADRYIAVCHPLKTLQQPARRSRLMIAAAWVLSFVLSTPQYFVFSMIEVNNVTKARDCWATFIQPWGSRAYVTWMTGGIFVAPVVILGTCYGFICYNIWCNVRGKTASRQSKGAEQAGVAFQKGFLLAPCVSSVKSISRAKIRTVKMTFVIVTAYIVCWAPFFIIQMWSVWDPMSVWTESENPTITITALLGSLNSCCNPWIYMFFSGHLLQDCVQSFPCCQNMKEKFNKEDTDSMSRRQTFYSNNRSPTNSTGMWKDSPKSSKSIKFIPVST

[2] = Permeability of the compound at 25 ug/ml after 18 hrs by PAMPA-BBB assay

Ki (Vasopressin V1b receptor) | permeability [1] | Ki (Vasopressin V2 receptor) | Ki (Vasopressin V1a receptor) | permeability [2] | Structure (SMILES)
> 1000 nM | 2.2 ×10⁻⁶ cm/s | > 1 µM | – | – | C[C@@H](NC(=O)[C@@H](CC(=O)N1CCC(N2CCCCC2)CC1)N1C(=O)[C@@H](N2C(=O)OC[C@@H]2c2ccccc2)[C@H]1/C=C/c1cccc(I)c1)c1ccccc1
1150 nM | – | > 10 µM | 0.61 nM | 5.3 ×10⁻⁶ cm/s | C[C@@H](NC(=O)[C@@H](CC(=O)N1CCC(N2CCCCC2)CC1)N1C(=O)[C@@H](N2C(=O)OC[C@@H]2c2ccccc2)[C@H]1/C=C/c1cccc(F)c1)c1ccccc1
1300 nM | – | > 10 µM | 0.63 nM | 4.5 ×10⁻⁶ cm/s | Cc1cccc(/C=C/[C@@H]2[C@H](N3C(=O)OC[C@@H]3c3ccccc3)C(=O)N2[C@H](CC(=O)N2CCC(N3CCCCC3)CC2)C(=O)N[C@H](C)c2ccccc2)c1
